{"source": "ChEMBL document CHEMBL1275442", "about": "“Pharmacokinetics and tissue distribution of anidulafungin in rats” (Antimicrob Agents Chemother, 2008)", "type_in_all_cases": "ADME, organism-based", "key": {"Muscle tissue [1]": {"test_system": "Muscle tissue", "assay": "Drug level in Long Evans rat muscle assessed as radioactivity per gram of tissue at 5 mg/kg, iv administered as single bolus dose measured 6 hrs postdose by autoradiography", "set-up": "dose 5 mg/kg, route intravenous", "details": "in vivo", "how_it_was_run": "(§1)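 Male pigmented Long Evans (HsdBlu:LE) rats, 7.5 weeks old and 202 to 217 g, got a single iv dose of [14C]anidulafungin at 5 mg/kg. One rat per time point (0.5, 6, 12, 24, 72, 168 h) was euthanised by isoflurane and cardiac-puncture exsanguination. Sagittal whole-body sections were quantified by phosphorimaging. Samples were thickness-corrected, and concentrations (μg eq/g) were interpolated from least-squares standard curves.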"}, "Zone of skin [2]": {"test_system": "Zone of skin", "assay": "Tmax in F344 rat skin assessed as total compound-derived radioactivity at 5 mg/kg, iv administered as single bolus dose […]", "set-up": "dose 5 mg/kg, route intravenous", "details": "in vivo", "how_it_was_run": "(§2)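 Male F344 rats, 10 to 11 weeks old and 223.6 to 243.8 g, got one iv dose of [14C]anidulafungin at 5 mg/kg over about 5 min. Blood, CSF, kidney, liver, lung, quadriceps, spleen and skin were sampled predose and at 0.083 to 72 h, 3 rats per time. Total radioactivity (parent plus metabolites) was measured by liquid scintillation counting. Parameters were noncompartmental, from a composite mean profile.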"}, "Liver [3]": {"test_system": "Liver", "assay": "Drug level in Long Evans rat liver assessed as high disposition of radioactivity per gram of tissue at 5 mg/kg, iv administered as single bolus dose measured 72 hrs postdose by autoradiography", "set-up": "dose 5 mg/kg, route intravenous", "details": "in vivo", "how_it_was_run": "(§3)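 Male pigmented Long Evans (HsdBlu:LE) rats, 7.5 weeks old, 202 to 217 g, single iv [¹⁴C]anidulafungin; one rat per sampling time. Euthanized by isoflurane and cardiac-puncture exsanguination. Sagittal whole-body sections quantified by phosphorimaging autoradiography, single samples corrected for section thickness across multiple sections per tissue. Concentrations (μg eq/g drug-derived radioactivity) interpolated from least-squares standard curves per scan.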"}, "Muscle tissue [4]": {"test_system": "Muscle tissue", "assay": "AUC (0 to infinity) in F344 rat muscle assessed as total compound-derived radioactivity per gram of tissue at 5 mg/kg, iv administered as single bolus dose […]", "set-up": "time infinity, dose 5 mg/kg, route intravenous", "details": "in vivo", "how_it_was_run": "(§4)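 Same F344 study: single 5 mg/kg IV [¹⁴C]anidulafungin given over about 5 min. Total drug-derived radioactivity (parent plus metabolites) counted by liquid scintillation, in […]. Noncompartmental analysis of the composite mean profile.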"}, "Blood [5]": {"test_system": "Blood", "assay": "AUC (0 to 24 hrs) in F344 rat blood assessed as total compound-derived radioactivity per gram of tissue at 5 mg/kg, iv administered as single bolus dose […]", "set-up": "time < 24 hr, dose 5 mg/kg, route intravenous", "details": "in vivo", "how_it_was_run": "as §4"}, "Plasma [6]": {"test_system": "Plasma", "assay": "AUC (0 to 24 hrs) in F344 rat plasma assessed as total compound-derived radioactivity per gram of tissue at 5 mg/kg, iv administered as single bolus dose […]", "set-up": "time < 24 hr, dose 5 mg/kg, route intravenous", "details": "in vivo", "how_it_was_run": "as §4"}, "Spleen [7]": {"test_system": "Spleen", "assay": "AUC (0 to infinity) in F344 rat spleen assessed as total compound-derived radioactivity per gram of tissue at 5 mg/kg, iv administered as single bolus dose […]", "set-up": "time infinity, dose 5 mg/kg, route intravenous", "details": "in vivo", "how_it_was_run": "as §4"}, "Lung": {"test_system": "Lung", "assay": "AUC (0 to infinity) in F344 rat lung at 5 mg/kg, iv administered as single bolus dose", "set-up": "time infinity, dose 5 mg/kg, route intravenous", "details": "in vivo", "how_it_was_run": "(§5)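 Male F344 rats, 10–11 weeks, 223.6–243.8 g, given one IV dose of [¹⁴C]anidulafungin, 5 mg/kg, over about 5 min. Tissues and blood sampled at 0.083–72 h (n = 3 rats per time). Parent drug measured by HPLC; LLOQ/ULOQ were 20/5,120 ng/ml for plasma and 220/56,320 ng/g for tissue. Noncompartmental parameters taken from the composite mean profile.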"}, "Kidney [8]": {"test_system": "Kidney", "assay": "AUC (0 to 24 hrs) in F344 rat kidney assessed as total compound-derived radioactivity per gram of tissue at 5 mg/kg, iv administered as single bolus dose […]", "set-up": "time < 24 hr, dose 5 mg/kg, route intravenous", "details": "in vivo", "how_it_was_run": "as §4"}, "Cerebrospinal fluid [9]": {"test_system": "Cerebrospinal fluid", "assay": "Drug level in Long Evans rat cerebrospinal fluid assessed as radioactivity per gram of tissue at 5 mg/kg, iv administered as single bolus dose measured 72 hrs postdose by autoradiography", "set-up": "dose 5 mg/kg, route intravenous", "details": "in vivo", "how_it_was_run": "as §3"}, "Kidney [10]": {"test_system": "Kidney", "assay": "AUC (0 to infinity) in F344 rat kidney at 5 mg/kg, iv administered as single bolus dose", "set-up": "time infinity, dose 5 mg/kg, route intravenous", "details": "in vivo", "how_it_was_run": "as §5"}, "Spleen [11]": {"test_system": "Spleen", "assay": "Drug level in Long Evans rat spleen assessed as radioactivity per gram of tissue at 5 mg/kg, iv administered as single bolus dose measured 24 hrs postdose by autoradiography", "set-up": "dose 5 mg/kg, route intravenous", "details": "in vivo", "how_it_was_run": "as §1"}, "Cerebrospinal fluid [12]": {"test_system": "Cerebrospinal fluid", "assay": "Drug level in Long Evans rat cerebrospinal fluid assessed as radioactivity per gram of tissue at 5 mg/kg, iv administered as single bolus dose measured 6 hrs postdose by autoradiography", "set-up": "dose 5 mg/kg, route intravenous", "details": "in vivo", "how_it_was_run": "as §3"}, "Plasma [13]": {"test_system": "Plasma", "assay": "Half life in F344 rat plasma assessed as total compound-derived radioactivity at 5 mg/kg, iv administered as single bolus dose […]", "set-up": "dose 5 mg/kg, route intravenous", "details": "in vivo", "how_it_was_run": "as §2"}, "[14]": {"assay": "Tmax in F344 rat liver at 5 mg/kg, iv administered as single bolus dose by HPLC method", "set-up": "dose 5 mg/kg, route intravenous", "how_it_was_run": "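F344 males, 10 to 11 weeks old and 223.6 to 243.8 g, got a single 5 mg/kg iv dose of [14C]anidulafungin over about 5 min. Plasma and tissues were collected predose and at 0.083 to 72 h, n = 3 per time point. Parent drug was quantified by HPLC-UV, with LLOQ/ULOQ of 20/5,120 ng/ml in plasma and 220/56,320 ng/g in tissue. Noncompartmental parameters came from a composite mean concentration-time profile.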"}, "Blood [15]": {"test_system": "Blood", "assay": "AUC (0 to infinity) in F344 rat blood assessed as total compound-derived radioactivity per gram of tissue at 5 mg/kg, iv administered as single bolus dose […]", "set-up": "dose 5 mg/kg, route intravenous, time infinity", "details": "in vivo", "how_it_was_run": "as §4"}, "[16]": {"assay": "Drug level in Long Evans rat eye assessed as radioactivity per gram of tissue at 5 mg/kg, iv administered as single bolus dose measured 72 hrs postdose by autoradiography", "set-up": "dose 5 mg/kg, route intravenous", "details": "in vivo", "how_it_was_run": "as §3"}, "Liver [17]": {"test_system": "Liver", "assay": "Cmax in F344 rat liver assessed as total compound-derived radioactivity per gram of tissue at 5 mg/kg, iv administered as single bolus dose […]", "set-up": "dose 5 mg/kg, route intravenous", "details": "in vivo", "how_it_was_run": "as §4"}, "Blood [18]": {"test_system": "Blood", "assay": "Half life in F344 rat blood assessed as total compound-derived radioactivity at 5 mg/kg, iv administered as single bolus dose […]", "set-up": "dose 5 mg/kg, route intravenous", "details": "in vivo", "how_it_was_run": "as §2"}, "Muscle tissue [19]": {"test_system": "Muscle tissue", "assay": "Drug level in Long Evans rat muscle assessed as radioactivity per gram of tissue at 5 mg/kg, iv administered as single bolus dose measured 24 hrs postdose by autoradiography", "set-up": "dose 5 mg/kg, route intravenous", "details": "in vivo", "how_it_was_run": "as §1"}, "Zone of skin [20]": {"test_system": "Zone of skin", "assay": "Drug level in Long Evans rat skin assessed as radioactivity per gram of tissue at 5 mg/kg, iv administered as single bolus dose measured 0.5 hrs postdose by autoradiography", "set-up": "dose 5 mg/kg, route intravenous", "details": "in vivo", "how_it_was_run": "as §1"}, "Muscle tissue [21]": {"test_system": "Muscle tissue", "assay": "AUC (0 to 24 hrs) in F344 rat muscle assessed as total compound-derived radioactivity per gram of tissue at 5 mg/kg, iv administered as single bolus dose […]", "set-up": "time < 24 hr, dose 5 mg/kg, route intravenous", "details": "in vivo", "how_it_was_run": "as §4"}, "Kidney [22]": {"test_system": "Kidney", "assay": "Drug level in Long Evans rat kidney assessed as low disposition of radioactivity per gram of tissue at 5 mg/kg, iv administered as single bolus dose measured 0.5 hrs postdose by autoradiography", "set-up": "dose 5 mg/kg, route intravenous", "details": "in vivo", "how_it_was_run": "as §3"}, "Zone of skin [23]": {"test_system": "Zone of skin", "assay": "Drug level in Long Evans rat skin assessed as radioactivity per gram of tissue at 5 mg/kg, iv administered as single bolus dose measured 72 hrs postdose by autoradiography", "set-up": "dose 5 mg/kg, route intravenous", "details": "in vivo", "how_it_was_run": "as §1"}, "Liver [24]": {"test_system": "Liver", "assay": "Drug level in Long Evans rat liver assessed as low disposition of radioactivity per gram of tissue at 5 mg/kg, iv administered as single bolus dose measured 24 hrs postdose by autoradiography", "set-up": "dose 5 mg/kg, route intravenous", "details": "in vivo", "how_it_was_run": "as §3"}, "Cerebrum": {"test_system": "Cerebrum", "assay": "Drug level in Long Evans rat cerebrum assessed as radioactivity per gram of tissue at 5 mg/kg, iv administered as single bolus dose measured 168 hrs postdose by autoradiography", "set-up": "dose 5 mg/kg, route intravenous", "details": "in vivo", "how_it_was_run": "as §3"}}, "data": [{"smiles": "CCCCCOc1ccc(-c2ccc(-c3ccc([14C](=O)N[C@H]4C[C@@H](O)[C@@H](O)NC(=O)[C@@H]5[C@@H](O)[C@@H](C)CN5C(=O)[C@H]([C@@H](C)O)NC(=O)[C@H]([C@H](O)[C@@H](O)c5ccc(O)cc5)NC(=O)[C@@H]5C[C@@H](O)CN5C(=O)[C@H]([C@@H](C)O)NC4=O)cc3)cc2)cc1", "note": "[14C-ANIDULAFUNGIN]", "values": [{"measurement": "Drug uptake", "setting": "Muscle tissue [1]", "result": 2.53, "unit": "ugequiv"}, {"measurement": "Tmax", "setting": "Zone of skin [2]", "result": 1, "unit": "h"}, {"measurement": "Drug uptake", "setting": "Liver [3]", "result": 16.9, "unit": "ugequiv"}, {"measurement": "AUC", "setting": "Muscle tissue [4]", "result": 139.22, "unit": "ugequiv.hr/g"}, {"measurement": "AUC", "setting": "Blood [5]", "result": 203.14, "unit": "ugequiv.hr/g"}, {"measurement": "AUC", "setting": "Plasma [6]", "result": 131.77, "unit": "ugequiv.hr/g"}, {"measurement": "AUC", "setting": "Spleen [7]", "result": 1152.68, "unit": "ugequiv.hr/g"}, {"measurement": "AUC", "setting": "Lung", "result": 638.21, "unit": "µg·h/g"}, {"measurement": "AUC", "setting": "Kidney [8]", "result": 920.18, "unit": "ugequiv.hr/g"}, {"measurement": "Drug uptake", "setting": "Cerebrospinal fluid [9]", "result": 3.37, "unit": "ugequiv"}, {"measurement": "AUC", "setting": "Kidney [10]", "result": 658.93, "unit": "µg·h/g"}, {"measurement": "Drug uptake", "setting": "Spleen [11]", "result": 10.25, "unit": "ugequiv"}, {"measurement": "Drug uptake", "setting": "Cerebrospinal fluid [12]", "result": 5.54, "unit": "ugequiv"}, {"measurement": "t1/2", "setting": "Plasma [13]", "result": 37.4, "unit": "h"}, {"measurement": "Tmax", "setting": "[14]", "result": 4.98, "unit": "min"}, {"measurement": "AUC", "setting": "Blood [15]", "result": 243.62, "unit": "ugequiv.hr/g"}, {"measurement": "Drug uptake", "setting": "[16]", "result": 0.72, "unit": "ugequiv"}, {"measurement": "Cmax", "setting": "Liver [17]", "result": 24.28, "unit": "ugequiv/g"}, {"measurement": "t1/2", "setting": "Blood [18]", "result": 28.5, "unit": "h"}, {"measurement": "Drug uptake", "setting": "Muscle tissue [19]", "result": 1.17, "unit": "ugequiv"}, {"measurement": "Drug uptake", "setting": "Zone of skin [20]", "result": 5.42, "unit": "ugequiv"}, {"measurement": "AUC", "setting": "Muscle tissue [21]", "result": 102.96, "unit": "ugequiv.hr/g"}, {"measurement": "Drug uptake", "setting": "Kidney [22]", "result": 9.18, "unit": "ugequiv"}, {"measurement": "Drug uptake", "setting": "Zone of skin [23]", "result": 4.04, "unit": "ugequiv"}, {"measurement": "Drug uptake", "setting": "Liver [24]", "result": 14.7, "unit": "ugequiv"}, {"measurement": "Drug uptake", "setting": "Cerebrum", "result": 0.6, "unit": "ugequiv"}]}]}
